# Measured values: ChEMBL document CHEMBL3526146, “In vitro and in vivo metabolism and pharmacokinetics of BMS-562086, a potent and orally bioavailable corticotropin-releasing factor-1 receptor antagonist” (Drug Metab Dispos, 2012)
# Tests used:
# [1] = Drug metabolism in bile duct-cannulated Sprague-Dawley rat urine assessed as BMS-572273 metabolite level at 30 mg/kg, po after 12 hrs by LC-MS/MS analysis; type: ADME, organism-based; design: dose 30 mg/kg, route oral; details: in vivo
# How it was run: (§1)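 Male bile-duct-cannulated Sprague-Dawley rats (n=3), fasted overnight, received 30 mg/kg by gavage in 0.5% methylcellulose. Urine and bile were collected 0-12 h and pooled by equal percentage weight across animals, then centrifuged. Supernatants were profiled by LC/MS/MS. Bile was also treated with β-glucuronidase in pH 4.8 acetate buffer, 37°C, 16 h.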
# Liver microsome [2] = assay: Drug metabolism in human liver microsomes assessed as BMS-572273 metabolite formation at 100 uM after 1 hr in presence of NADPH and ketoconazole; type: ADME
# [3] = Terminal half life in Sprague-Dawley rat at 1 mg/kg, iv; type: ADME, organism-based; design: dose 1 mg/kg, route intravenous; details: in vivo, read-out: beta t1/2 (converted)
# How it was run: (§2)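 Male Sprague-Dawley rats (n=3 per route, 0.34–0.35 kg) with jugular cannulas, fasted about 18 h before and 4 h after dosing. IV dose of 1 mg/kg in 20% ethanol/saline; oral dose of 5 mg/kg by gavage in 0.5% methylcellulose. Plasma sampled 0–96 h and assayed by LC/MS/MS (LLOQ 1.00 ng/ml). Noncompartmental analysis.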
# [4] = Terminal half life in Sprague-Dawley rat at 5 mg/kg, po; type: ADME, organism-based; design: dose 5 mg/kg, route oral; details: in vivo, read-out: beta t1/2 (converted); how it was run: as §2
# [5] = Plasma clearance in beagle dog at 1 mg/kg, iv; type: ADME, organism-based, Canis lupus familiaris; design: dose 1 mg/kg, route intravenous
# How it was run: (§3)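 Male beagle dogs (n=3), one-way IV/PO crossover with a one-week washout, fasted about 15 h before and 4 h after dosing. IV dose of 1 mg/kg as a saphenous bolus in N,N-dimethylacetamide:propylene glycol:water (1:7:2); PO dose of 5 mg/kg by gavage in 0.5% methylcellulose. Plasma sampled 0–96 h and assayed by LC/MS/MS (LLOQ 1.00 ng/ml). Noncompartmental analysis; CL = dose/AUC(INF) after IV; F from dose-normalized AUC ratio.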
# Canis familiaris = assay: Terminal volume of distribution in beagle dog at 1 mg/kg, iv; type: ADME, organism-based, Canis lupus familiaris; design: dose 1 mg/kg, route intravenous; details: in vivo
# How it was run: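 Male beagles (n=3, 10.1-12.7 kg), fasted ~15 h pre- and 4 h post-dose, given a 1 mg/kg IV bolus via saphenous vein catheter in N,N-dimethylacetamide:propylene glycol:water (1:7:2). Plasma drawn 0-96 h and assayed by LC/MS/MS. Noncompartmental analysis; Vz = CLp (dose/AUC(INF)) divided by elimination rate constant.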
# [6] = Cmax in beagle dog at 5 mg/kg, po; type: ADME, organism-based, Canis lupus familiaris; design: dose 5 mg/kg, route oral; details: in vivo
# How it was run: (§4)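 Male beagle dogs (n=3, 10.1-12.7 kg) in a one-way IV/PO crossover with one-week washout, fasted ~15 h pre-dose and 4 h post-dose. Dosing was 1 mg/kg IV bolus into the saphenous vein in DMA:propylene glycol:water (1:7:2), or 5 mg/kg gavage in 0.5% methylcellulose. Blood was sampled 0-96 h. Plasma was assayed by LC/MS/MS (LLOQ 1.00 ng/ml) with noncompartmental analysis; Cmax was observed directly.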
# [7] = Tmax in beagle dog at 5 mg/kg, po; type: ADME, organism-based, Canis lupus familiaris; design: dose 5 mg/kg, route oral; details: in vivo
# How it was run: (§5)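 Male beagles (n=3, 10.1-12.7 kg) in one-way crossover, one-week washout after IV leg; fasted ~15 h before and 4 h after dosing. Single gavage 5 mg/kg in 0.5% aqueous methylcellulose. Plasma sampled 0-96 h, parent measured by validated LC/MS/MS (1.00-1000 ng/ml). Noncompartmental analysis; Tmax taken from observed data.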
# [8] = AUC (infinity) in beagle dog at 5 mg/kg, po; type: ADME, organism-based, Canis lupus familiaris; design: time infinity, dose 5 mg/kg, route oral; details: plasma; how it was run: as §4
# [9] = Terminal half life in beagle dog at 5 mg/kg, po; type: ADME, organism-based, Canis lupus familiaris; design: dose 5 mg/kg, route oral; details: in vivo, read-out: beta t1/2 (converted); how it was run: as §5
# [10] = Oral bioavailability in beagle dog at 5 mg/kg; type: ADME, organism-based, Canis lupus familiaris; details: in vivo; how it was run: as §3
# Liver microsome [11] = assay: Drug metabolism in human liver microsomes assessed as DPH-123554 metabolite formation at 100 uM after 1 hr in presence of NADPH and ketoconazole; type: ADME
# [12] = Protein binding in rat serum after 3 hrs by equilibrium dialysis; type: ADME, cell-free; details: read-out: PB (converted)
# How it was run: (§6)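 Equilibrium dialysis of serum spiked to final 12.8, 25.6 and 38.5 µM against 134 mM phosphate buffer, pH 7.4, through a 10,000 Da cutoff membrane. Cells rotated at 20 rpm, 37°C, 3 h. Percent unbound taken as buffer concentration divided by serum concentration.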
# [13] = Protein binding in human serum after 3 hrs by equilibrium dialysis; type: ADME, cell-free; details: read-out: PB (converted); how it was run: as §6
# Serum = assay: Metabolic stability in rat serum after 3 hrs by equilibrium dialysis; type: ADME, cell-free
# How it was run: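 Stability assessed in the serum samples from the equilibrium-dialysis setup: compound at final 12.8, 25.6 and 38.5 µM, dialysed against 134 mM phosphate buffer, pH 7.4, at 37°C with rotation at 20 rpm. Samples monitored for degradants over the 3-h incubation.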
# [14] = Drug metabolism in human cryopreserved hepatocytes assessed as […] at 25 uM after 3 hrs by HPLC analysis; type: ADME, cell-based, Hepatocyte
# [15] = Drug metabolism in mouse hepatocytes assessed as 7-hydroxycoumarin formation at 25 uM after 3 hrs by HPLC analysis; type: ADME, cell-based, Hepatocyte
# [16] = Drug metabolism in rat hepatocytes assessed as 7-hydroxycoumarin formation at 25 uM after 3 hrs by HPLC analysis; type: ADME, cell-based, Hepatocyte
# [17] = Drug metabolism in cynomolgus monkey cryopreserved hepatocytes assessed as 7-hydroxycoumarin formation at 25 uM after 3 hrs by HPLC analysis; type: ADME, cell-based, Macaca fascicularis, Hepatocyte
# [18] = Drug metabolism in mouse hepatocytes assessed as decrease of compound level at 25 uM after 3 hrs by HPLC analysis; type: ADME, cell-based, Hepatocyte; details: read-out: Drug metabolism
# [19] = Drug metabolism in rat hepatocytes assessed as decrease of compound level at 25 uM after 3 hrs by HPLC analysis; type: ADME, cell-based, Hepatocyte; details: read-out: Drug metabolism
# [20] = Drug metabolism in beagle dog hepatocytes assessed as decrease of compound level at 25 uM after 3 hrs by HPLC analysis; type: ADME, cell-based, Canis lupus familiaris, Hepatocyte; details: read-out: Drug metabolism
# How it was run: (§7)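 Mouse, rat, dog, monkey and human hepatocytes (trypan blue viability checked) at 1.0×10^6 cells/ml in Krebs-Henseleit buffer were incubated with 25 µM compound, in duplicate. Conditions were 37°C, 95/5 O2/CO2, orbital shaking, 3 h. 7-Ethoxycoumarin and 7-hydroxycoumarin (100 µM) served as positive controls, with a cell-free negative control. Reactions were quenched with ice-cold acetonitrile, then sonicated and centrifuged; supernatants were analysed by LC/MS/MS.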
# [21] = Drug metabolism in cynomolgus monkey cryopreserved hepatocytes assessed as decrease of compound level at 25 uM after 3 hrs by HPLC analysis; type: ADME, cell-based, Macaca fascicularis, Hepatocyte; details: read-out: Drug metabolism; how it was run: as §7
# [22] = Drug metabolism in human cryopreserved hepatocytes assessed as decrease of compound level at 25 uM after 3 hrs by HPLC analysis; type: ADME, cell-based, Hepatocyte; details: read-out: Drug metabolism
# [23] = Drug metabolism in rat hepatocytes assessed as at 25 uM after 3 hrs by HPLC analysis
# [24] = Drug metabolism in bile duct-cannulated Sprague-Dawley rat urine assessed as DPH-123554 metabolite level at 30 mg/kg, po after 12 hrs by LC-MS/MS analysis; type: ADME, organism-based; design: dose 30 mg/kg, route oral; details: in vivo; how it was run: as §1
# [25] = Drug metabolism in bile duct-cannulated Sprague-Dawley rat bile assessed as DPH-123554 metabolite level at 30 mg/kg, po after 12 hrs by LC-MS/MS analysis; type: ADME, organism-based; design: dose 30 mg/kg, route oral; details: in vivo; how it was run: as §1
# [26] = Drug metabolism in bile duct-cannulated Sprague-Dawley rat urine assessed as DPH-124921metabolite level at 30 mg/kg, po after 12 hrs by LC-MS/MS analysis; type: ADME, organism-based; design: dose 30 mg/kg, route oral; details: in vivo; how it was run: as §1
compound,measurement,setting,value
COc1ccc(-c2c(C)nn3c(O)nc(C)nc23)c(C)n1,Drug metabolism,[1],metabolite_detected
CC[C@@H](C)Nc1nc(C)nc2c(-c3ccc(OC)nc3C)c(C)nn12 [PEXACERFONT],Drug metabolism,Liver microsome [2],metabolite_not_detected
same,half-life,[3],810 min
same,half-life,[4],829 min
same,clearance,[5],11.6 mL/min/kg
same,Vz,Canis familiaris,28.2 L/kg
same,Cmax,[6],1800 nM
same,Tmax,[7],45 min
same,AUC(0-inf),[8],13 µM·h
same,half-life,[9],2800 min
same,bioavailability,[10],58.8%
same,Drug metabolism,Liver microsome [11],metabolite_not_detected
same,fraction unbound at 3 h,[12],0.064
same,fraction unbound at 3 h,[13],0.039
same,Stability,Serum,Stable
same,Drug metabolism,[14],metabolite_detected
same,Drug metabolism,[15],metabolite_detected
same,Drug metabolism,[16],metabolite_detected
same,Drug metabolism,[17],metabolite_detected
same,"metabolised at 3 h, 25 µM",[18],75%
same,"metabolised at 3 h, 25 µM",[19],68%
same,"metabolised at 3 h, 25 µM",[20],61%
same,"metabolised at 3 h, 25 µM",[21],83%
same,"metabolised at 3 h, 25 µM",[22],40%
same,Drug metabolism,[23],metabolite_detected
CC[C@@H](C)Nc1nc(C)nc2c(-c3ccc(O)nc3C)c(C)nn12,Drug metabolism,[24],metabolite_detected
same,Drug metabolism,[25],metabolite_detected
COc1ccc(-c2c(C)nn3c(N)nc(C)nc23)c(C)n1,Drug metabolism,[26],metabolite_detected
